Assay results reported in ChEMBL document CHEMBL1828628, “Discovery of a tetrahydroisoquinoline-based hydroxamic acid derivative (ZYJ-34c) as histone deacetylase inhibitor with potent oral antitumor activities” (J Med Chem, 2011).
The source made the active and inactive calls. The calls are words filed in the database; no cut-off is given here.

Legend:
Mus musculus [1] = test: Toxicity in human MDA-MB-231 cells xenografted BALB/c nu mouse assessed as change in body weight at 90 mg/kg, ip qd for 19 days; type: organism-based; design: dose 90 mg/kg, route intraperitoneal; conditions: in vivo, 456 h
Outline: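 Female BALB/c-nu mice, 5–6 weeks old, bearing subcutaneous right-flank xenografts. Mice were randomized 6 per group at about 100 mm3 tumor size. Dosing was oral or intraperitoneal for 19 days; controls received an equal volume of PBS containing DMSO. Body weight was monitored regularly during treatment, and tumors were measured by caliper every three days.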

H22 = test: Antitumor activity against mouse H22 cells xenografted in Kunming mouse assessed as reduction of pulmonary metastatic nodes in lungs at 90 mg/kg, po qd for 14 days; type: functional, organism-based; design: dose 90 mg/kg
[2] = target: Aminopeptidase N (Homo sapiens) (UniProt P15144); test: Inhibition of aminopeptidase N
Mus musculus [3] = test: Toxicity in mouse H22 cells xenografted Kunming mouse assessed as signs of organ toxicity at 90 mg/kg, po qd for 19 days; type: organism-based; design: dose 90 mg/kg, route oral; conditions: in vivo, 456 h
[4] = target: 72 kDa type IV collagenase (Homo sapiens) (UniProt P08253); test: Inhibition of MMP2
MDA-MB-231 [5] = test: Antitumor activity against human MDA-MB-231 cells xenografted in BALB/c nu mouse assessed as tumor growth inhibition at 90 mg/kg, ip qd for 19 days relative to control; type: functional; conditions: route intraperitoneal; for inhibition in vivo at 90 mg/kg: Mus musculus, MDA-MB-231, ip, 456 h, read-out: TGI
Mus musculus [6] = test: Toxicity in mouse H22 cells xenografted Kunming mouse assessed as change in body weight at 90 mg/kg, po qd for 19 days; type: organism-based; design: dose 90 mg/kg, route oral; conditions: in vivo, 456 h
MDA-MB-231 [7] = test: Cell cycle arrest in human MDA-MB-231 cells assessed as accumulation at G1 phase at 1 uM after 48 hrs using propidium iodide staining by flow cytometric analysis; type: functional, cell-based
Outline: (§1)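 MDA-MB-231 cells were seeded at 4 × 10^5 per well and incubated overnight, then treated for 48 h. Cells were fixed overnight in 70% ethanol phosphate buffer and washed twice with PBS. They were treated with DNase-free RNase A (1 mg/mL) for 30 min, then stained with propidium iodide for 30 min in the dark at room temperature. DNA content was read by FACScan flow cytometry.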

MDA-MB-231 [8] = test: Cell cycle arrest in human MDA-MB-231 cells assessed as accumulation at G2 phase at 5 uM after 48 hrs using propidium iodide staining by flow cytometric analysis; type: functional, cell-based; outline: as §1

Chain of Aminopeptidase N (Homo sapiens) (P15144 whole entry): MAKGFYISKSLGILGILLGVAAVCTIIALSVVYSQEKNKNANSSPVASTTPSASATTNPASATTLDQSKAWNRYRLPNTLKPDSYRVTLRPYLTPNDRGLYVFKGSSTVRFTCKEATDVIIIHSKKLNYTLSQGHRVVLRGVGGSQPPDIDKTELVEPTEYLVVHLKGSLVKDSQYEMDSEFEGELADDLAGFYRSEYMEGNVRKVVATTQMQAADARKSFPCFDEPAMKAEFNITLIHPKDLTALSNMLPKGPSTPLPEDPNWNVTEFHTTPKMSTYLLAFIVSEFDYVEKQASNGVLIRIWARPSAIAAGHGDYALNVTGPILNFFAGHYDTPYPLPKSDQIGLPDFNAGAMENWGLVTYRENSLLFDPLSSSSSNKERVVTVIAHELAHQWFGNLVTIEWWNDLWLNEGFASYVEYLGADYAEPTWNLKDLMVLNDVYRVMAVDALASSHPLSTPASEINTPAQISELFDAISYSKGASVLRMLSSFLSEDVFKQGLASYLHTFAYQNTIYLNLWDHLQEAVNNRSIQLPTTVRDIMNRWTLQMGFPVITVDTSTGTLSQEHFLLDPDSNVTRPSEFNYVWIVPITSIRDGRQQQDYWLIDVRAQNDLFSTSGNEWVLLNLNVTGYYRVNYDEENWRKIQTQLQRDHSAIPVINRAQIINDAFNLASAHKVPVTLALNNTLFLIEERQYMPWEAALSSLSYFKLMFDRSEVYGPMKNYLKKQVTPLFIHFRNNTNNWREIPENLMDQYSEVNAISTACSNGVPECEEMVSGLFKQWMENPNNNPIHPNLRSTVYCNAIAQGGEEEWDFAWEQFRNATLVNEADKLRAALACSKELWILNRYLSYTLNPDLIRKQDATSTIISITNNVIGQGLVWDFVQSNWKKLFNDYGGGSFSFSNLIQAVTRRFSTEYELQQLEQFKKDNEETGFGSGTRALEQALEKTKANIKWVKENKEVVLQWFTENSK
Chain of 72 kDa type IV collagenase (Homo sapiens) (P08253 110-660 limits assumed): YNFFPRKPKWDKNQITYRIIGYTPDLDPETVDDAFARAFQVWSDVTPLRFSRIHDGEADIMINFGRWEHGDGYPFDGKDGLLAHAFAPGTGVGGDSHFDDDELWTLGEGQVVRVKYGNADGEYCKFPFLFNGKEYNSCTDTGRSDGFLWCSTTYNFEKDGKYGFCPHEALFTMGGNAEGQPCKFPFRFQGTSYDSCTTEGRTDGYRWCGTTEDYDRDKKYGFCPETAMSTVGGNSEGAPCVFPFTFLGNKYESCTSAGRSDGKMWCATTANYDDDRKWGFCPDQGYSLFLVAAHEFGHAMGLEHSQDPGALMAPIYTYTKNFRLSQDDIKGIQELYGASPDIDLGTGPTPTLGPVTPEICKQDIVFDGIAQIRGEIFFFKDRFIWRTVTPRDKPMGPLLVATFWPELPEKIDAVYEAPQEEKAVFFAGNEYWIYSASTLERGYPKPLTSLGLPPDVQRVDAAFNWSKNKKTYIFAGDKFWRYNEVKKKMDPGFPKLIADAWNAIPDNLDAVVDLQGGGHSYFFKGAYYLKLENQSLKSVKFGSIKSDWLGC

| inhibition [2] | inhibition [4] | Compound | Activity (Mus musculus [1]) | Activity (H22) | Activity (Mus musculus [3]) | inhibition in vivo at 90 mg/kg (MDA-MB-231 [5]) | T/C (MDA-MB-231 [5]) | Activity (Mus musculus [6]) | Activity (MDA-MB-231 [7]) | Activity (MDA-MB-231 [8]) |
| --- | --- | --- | --- | --- | --- | --- | --- | --- | --- | --- |
| Active | inactive | CC[C@H](C)[C@@H](CN1Cc2cc(OCC(=O)NO)ccc2C[C@H]1C(=O)Nc1ccc(OC)cc1)NC(=O)CC(C)(C)C | Non-toxic | Active | Non-toxic | -9% | 87% | Non-toxic | – | – |
| – | inactive | O=C(CCCCCCC(=O)Nc1ccccc1)NO | – | inactive | – | – | – | – | Active | Active |
| Active | inactive | CC[C@H](C)[C@@H](CN1Cc2cc(OCC(=O)NO)ccc2C[C@H]1C(=O)Nc1ccc(OC)cc1)NC(=O)OC(C)(C)C | Non-toxic | Active | Non-toxic | 55% | 47% | Non-toxic | – | – |
| Active | inactive | CC[C@H](C)[C@H](NC(=O)OC(C)(C)C)C(=O)N1Cc2cc(OCC(=O)NO)ccc2C[C@H]1C(=O)Nc1ccc(OC)cc1 | Non-toxic | Active | Non-toxic | 40% | 63% | Non-toxic | – | – |
